Measurements taken from ChEMBL document CHEMBL4152245, “Design, synthesis and biological evaluation of benzo[cd]indol-2(1H)-ones derivatives as BRD4 inhibitors” (Eur J Med Chem, 2018).
The source made the active and inactive calls. The rule behind the calls is not given here.

Experiments:
[1] = molecular target: T1, Bromodomain-containing protein 4 (Homo sapiens, UniProt O60885); experiment: (§1) Inhibition of His-tagged BRD4 bromodomain-1 (unknown origin) expressed in Escherichia coli BL21(DE3) at 20 uM using SGRGK(Ac)-GG-K(Ac)-GLG-K(Ac)-GGA-K(Ac)-RHRKVGG-K-Biotin as substrate preincubated for 15 mins followed by substrate addition measured after 10 mins by Alphascreen assay relative to control
How it was run: (§2)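 His-tagged BRD4_BD1 purified by Ni-NTA, anion exchange and gel filtration, tag retained. Assay buffer: 20 mM HEPES pH 7.4, 0.1% BSA, 0.01% Triton X-100, 1 mM DTT. Protein preincubated with compound 15 min at room temperature, biotinylated tetra-acetyl peptide added for 10 min, then streptavidin donor and nickel chelate acceptor beads for 60 min. Compounds screened at 20 and 5 µM; IC50 from three independent experiments.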

[2] = molecular target: T1, Bromodomain-containing protein 4; experiment: as §1, with “5” for “20”; how it was run: as §2
[3] = molecular target: T1, Bromodomain-containing protein 4; experiment: as §1, with “100” for “20”
[4] = molecular target: T1, Bromodomain-containing protein 4; experiment: Inhibition of His-tagged BRD4 bromodomain-1 (unknown origin) expressed in Escherichia coli BL21(DE3) using SGRGK(Ac)-GG-K(Ac)-GLG-K(Ac)-GGA-K(Ac)-RHRKVGG-K-Biotin as substrate preincubated for 15 mins followed by substrate addition measured after 10 mins by Alphascreen assay; how it was run: as §2

SMILES | inhibition [1] | inhibition [2] | inhibition [3] | IC50 [4]
CCN1C(=O)c2cccc3c(S(=O)(=O)N4CCC[C@@H]4C(=O)NO)ccc1c23 | 50% | 7% |  | 
CCN1C(=O)c2cccc3c(S(=O)(=O)N4CCC(CNC(=O)OC(C)(C)C)CC4)ccc1c23 | 18% | inactive |  | 
CCN1C(=O)c2cccc3c(S(=O)(=O)N[C@H](C(=O)OC)C(C)C)ccc1c23 | 89% | 21% |  | 
CCN1C(=O)c2cccc3c(S(=O)(=O)N4CCOCC4)ccc1c23 | 97% | 55% |  | 
O=C(c1ccccc1)c1ccc(NS(=O)(=O)c2cccc(Br)c2)cc1 |  |  | > 90% | 
CCN1C(=O)c2cccc3c(S(=O)(=O)N4CCC[C@@H]4C(=O)Nc4ccccc4C)ccc1c23 | 39% | inactive |  | 
CCN1C(=O)c2cccc3c(S(=O)(=O)N(CC)CC)ccc1c23 | 82% | 29% | > 90% | 42.2 µM
CCN1C(=O)c2cccc3c(S(=O)(=O)NCCC(=O)OC)ccc1c23 | 66% | 29% |  | 
CCN1C(=O)c2cccc3c(S(=O)(=O)N4CC[C@H](OC)C4)ccc1c23 | 80% | 28% |  | 
CCN1C(=O)c2cccc3c(S(=O)(=O)N4CC[C@@H](O)C4)ccc1c23 | 67% | 21% | > 90% | 27.5 µM
CCN1C(=O)c2cccc3c(S(=O)(=O)N4CCC[C@@H]4C(=O)Nc4ccc(C)cc4)ccc1c23 | 51% | 8% |  | 
CN(C)C(=O)CN1C(=O)c2cccc3c(S(=O)(=O)N4CCCC4)ccc1c23 | inactive | inactive | > 90% | 18.7 µM
CCN1C(=O)c2cccc3c(S(=O)(=O)N4CCC[C@@H](O)C4)ccc1c23 | 27% | 9% | > 90% | 32.2 µM
CCCN1C(=O)c2cccc3c(S(=O)(=O)N4CCCC4)ccc1c23 | 15% | inactive | > 90% | 11 µM
CN1C(=O)c2cccc3c(S(=O)(=O)N4CCCC4)ccc1c23 | 25% | 5% |  | 
CCN1C(=O)c2cccc3c(S(=O)(=O)N4CC[C@H](NC(=O)OC(C)(C)C)C4)ccc1c23 | 88% | 37% | > 90% | 50.7 µM
CCN1C(=O)c2cccc3c(S(=O)(=O)N4CC[C@@H](NC(=O)OC(C)(C)C)C4)ccc1c23 | 95% | 57% | > 90% | 13.3 µM
CCN1C(=O)c2cccc3c(S(=O)(=O)N4CC[C@H](N)C4)ccc1c23 | inactive | inactive |  | 
CCN1C(=O)c2cccc3c(S(=O)(=O)N4CCC(N)CC4)ccc1c23 | 16% | inactive |  | 
CCN1C(=O)c2cccc3c(S(=O)(=O)N4CCC[C@@H]4C(=O)Nc4ccccc4O)ccc1c23 | inactive | inactive |  | 
CCN1C(=O)c2cccc3c(S(=O)(=O)N[C@@H](Cc4ccccc4)C(=O)OC)ccc1c23 | 71% | 37% |  | 
CCN1C(=O)c2cccc3c(S(=O)(=O)N4CC[C@H](O)C4)ccc1c23 | 88% | 35% |  | 
CCN1C(=O)c2cccc3c(S(=O)(=O)N4CC[C@@H](OC)C4)ccc1c23 | 8% | 17% | > 90% | 13.3 µM
CCN1C(=O)c2cccc3c(S(=O)(=O)N4CCC(NC(=O)OC(C)(C)C)CC4)ccc1c23 | 45% | 18% |  | 

SMILES | inhibition [1] | inhibition [2] | inhibition [3] | IC50 [4]
CCN1C(=O)c2cccc3c(S(=O)(=O)Nc4ccccc4OC)ccc1c23 | 82% | 33% |  | 
CCN1C(=O)c2cccc3c(S(=O)(=O)N[C@@H](Cc4ccccc4)C(=O)O)ccc1c23 | inactive | 4% |  | 
CCN1C(=O)c2cccc3c(S(=O)(=O)N4CC[C@@H](N)C4)ccc1c23 | inactive | 3% |  | 
CCN1C(=O)c2cccc3c(S(=O)(=O)N[C@H](C(=O)O)C(C)C)ccc1c23 | inactive | inactive |  | 
CCN1C(=O)c2cccc3c(S(=O)(=O)N4CCC[C@@H]4C(=O)OC)ccc1c23 | 61% | 27% |  | 
CCN1C(=O)c2cccc3c(S(=O)(=O)NCCC(=O)O)ccc1c23 | 60% | 41% |  | 
CCN1C(=O)c2cccc3c(S(=O)(=O)N4CCC[C@H](O)C4)ccc1c23 | 14% | inactive |  | 
CCN1C(=O)c2cccc3c(S(=O)(=O)N4CCC[C@H](N)C4)ccc1c23 | inactive | inactive |  | 
CCN1C(=O)c2cccc3c(S(=O)(=O)N4CCC[C@@H]4C(=O)Nc4ccc(O)cc4)ccc1c23 | 63% | 18% |  | 
CCN1C(=O)c2cccc3c(S(=O)(=O)NCCCO)ccc1c23 | inactive | inactive |  | 
O=C(O)CN1C(=O)c2cccc3c(S(=O)(=O)N4CCCC4)ccc1c23 | 4% | inactive | > 90% | 23.1 µM
O=C1c2cccc3c(S(=O)(=O)N4CCCC4)ccc(c23)N1CCO | 8% | inactive | > 90% | 69.2 µM
CCN1C(=O)c2cccc3c(S(=O)(=O)N4CCC[C@@H]4C(=O)Nc4ccc(Cl)cc4)ccc1c23 | 89% | 42% |  | 
CCN1C(=O)c2cccc3c(S(=O)(=O)N4CCC[C@H](NC(=O)OC(C)(C)C)C4)ccc1c23 | 20% | 7% |  | 
CCOC(=O)CNS(=O)(=O)c1ccc2c3c(cccc13)C(=O)N2CC | 12% | inactive |  | 
CCN1C(=O)c2cccc3c(S(=O)(=O)N4CCC[C@H]4CO)ccc1c23 | 22.4% | 11% |  | 
CCN1C(=O)c2cccc3c(S(=O)(=O)N4CCC[C@@H]4CO)ccc1c23 | 4% | 9% |  | 
CCN1C(=O)c2cccc3c(S(=O)(=O)NCC(=O)O)ccc1c23 | 53% | inactive |  | 
CCN1C(=O)c2cccc3c(S(=O)(=O)N4CCC[C@@H](NC(=O)OC(C)(C)C)C4)ccc1c23 | 20% | 9% |  | 
CC(=O)N1C(=O)c2cccc3c(S(=O)(=O)N4CCCC4)ccc1c23 | 9% | 7% | > 90% | 12.7 µM
CCN1C(=O)c2cccc3c(S(=O)(=O)N4CCC(CN)CC4)ccc1c23 | 74% | 23% |  | 
CCN1C(=O)c2cccc3c(S(=O)(=O)N4CCCCC4)ccc1c23 | 99% | 58% | > 90% | 47.3 µM
CCN1C(=O)c2cccc3c(S(=O)(=O)N4CCC[C@@H](N)C4)ccc1c23 | inactive | inactive |  | 
